Reference: article PMC7340117 (SLAS discovery : advancing life sciences R & D, 2019)
Values after ≈ are worked out from the molar mass of the structure shown. Like-named read-outs stand apart in the source and are kept apart here. Each block holds one compound with its values, some of them ahead of it.

What was measured:
Amplex red REDOX assay = assay: Amplex red REDOX assay
Summary of the method: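 Test compound (20 nL) was pinned into HBSS (1.26 mM CaCl2, 0.49 mM MgCl2, 1 g/L D-glucose), and background fluorescence was read (ex/em 525/598 nm). An equal volume of 2X Amplex Red mix (100 µM Amplex Red, 200 µM DTT, 2 U/mL HRP in HBSS) was added. After 15 min at room temperature the plate was re-read; ΔRFU = 15 min − 0 min. DMSO was the negative control; walrycin B and […] were positive controls.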

human fumarate hydratase [1] = target: T1, human fumarate hydratase (Homo sapiens, UniProt P07954); assay: microscale thermophoresis; format: binding
T1 sequence (P07954 45-510): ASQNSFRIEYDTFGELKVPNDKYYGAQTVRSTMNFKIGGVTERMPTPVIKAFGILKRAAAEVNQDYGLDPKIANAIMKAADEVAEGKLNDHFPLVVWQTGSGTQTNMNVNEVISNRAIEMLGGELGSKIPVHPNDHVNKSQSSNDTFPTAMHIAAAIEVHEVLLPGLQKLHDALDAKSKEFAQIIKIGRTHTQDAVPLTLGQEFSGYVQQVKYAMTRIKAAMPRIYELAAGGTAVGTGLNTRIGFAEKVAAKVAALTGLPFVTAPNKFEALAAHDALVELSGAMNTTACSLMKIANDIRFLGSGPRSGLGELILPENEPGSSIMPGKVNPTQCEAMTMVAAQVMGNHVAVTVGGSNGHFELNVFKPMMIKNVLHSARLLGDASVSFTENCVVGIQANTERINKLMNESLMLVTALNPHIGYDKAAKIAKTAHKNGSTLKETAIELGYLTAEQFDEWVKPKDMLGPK
Summary of the method: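 Recombinant C-terminally His-tagged human FH (200 nM) was labelled with RED-tris-NTA dye (100 nM) in PBS-T pH 7.4, mixed 1:1 for 30 min at RT, and spun 15,000 x g. Compound: 16-point 1:2 DMSO series from 10 mM, diluted 20-fold in PBS-T, mixed 1:1 with protein (50 nM FH), 2–3 min RT. Settings: LED 40%, MST 40%/60%, laser 30 s on. Kd taken from cold/hot regions.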

[2] = aqueous kinetic solubility assay; format: physicochemical; details: aqueous medium, kinetic from dmso stock
[3] = parallel artificial membrane permeability assay; format: in vitro ADME
[4] = rat microsomal stability assay; format: in vitro ADME; details: liver microsomes
human fumarate hydratase [5] = target: T1, human fumarate hydratase; assay: fluorescence-based FH assay coupled to MDH/diaphorase/resazurin; format: biochemical; details: for Emax: read-out: Efficacy; for activity in FH assay (in words): human FH assay with fumarate
[6] = target: T2, L-malate dehydrogenase from pig heart (Sus scrofa, UniProt P00346); assay: malate dehydrogenase; format: biochemical; details: read-out: Km value for MDH enzyme; 10 IU/ml MDH, 5 min, room temperature
T2 sequence (P00346 25-338): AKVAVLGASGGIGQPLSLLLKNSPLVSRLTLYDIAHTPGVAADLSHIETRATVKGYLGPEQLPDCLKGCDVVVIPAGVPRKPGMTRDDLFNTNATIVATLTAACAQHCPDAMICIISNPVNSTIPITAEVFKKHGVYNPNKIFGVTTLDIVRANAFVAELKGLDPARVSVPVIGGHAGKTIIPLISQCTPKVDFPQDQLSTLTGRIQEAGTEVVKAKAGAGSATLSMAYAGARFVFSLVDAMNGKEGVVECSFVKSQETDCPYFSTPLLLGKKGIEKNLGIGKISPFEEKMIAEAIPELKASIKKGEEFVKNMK

malate dehydrogenase = target: T3, malate dehydrogenase (Sus scrofa, UniProt P00346); assay: MDH assay without malate; format: biochemical, pig; details: no malate added
T3 sequence (P00346 25-338): T2 sequence (P00346 25-338)

human fumarate hydratase [7] = target: T1, human fumarate hydratase; assay: FH assay without fumarate; format: biochemical; details: no fumarate added

SMILES: O=C1C(Cl)=C(Cl)C(=O)C(Cl)=C1Cl [Chloranil]
redox activity in amplex red assay (in words) (Amplex red REDOX assay): strong REDOX activity

Kd (human fumarate hydratase [1]): 18.3 µM | solubility [2]: 2.15 µg/mL (≈ 5.46 µM) | PAMPA permeability pH 5 [3]: 762.26 1×10–6 cm/s | PAMPA Permeability pH 7.4 [3]: 1,224.00 1×10–6 cm/s | PAMPA permeability at pH 7.4 (in words) [3]: high permeability | half-life [4]: 1.11 min | AC50 (human fumarate hydratase [5]): 8.89 µM | Emax (human fumarate hydratase [5]): 79.4%
SMILES: Cn1c(=O)c2c(-c3ccc(Cl)cc3)n(CCc3ccccc3)cc2n(C)c1=O [NCGC00102736, 5-(4-chlorophenyl)-1,3-dimethyl-6-phenethyl-1,6-dihydro-2H-pyrrolo[3,4-d]pyrimidine-2,4(3H)-dione]

AC50 (human fumarate hydratase [5]): 25.1 µM | Emax (human fumarate hydratase [5]): 60.5%
SMILES: CCCCn1cc2c(c1-c1ccc(Cl)cc1)c(=O)n(C)c(=O)n2C [NCGC00115662, 6-butyl-5-(4-chlorophenyl)-1,3-dimethyl-1,6-dihydro-2H-pyrrolo[3,4-d]pyrimidine-2,4(3H)-dione]

AC50 (human fumarate hydratase [5]): 17.7 µM | Emax (human fumarate hydratase [5]): 52%
SMILES: Cn1c(=O)c2c(-c3ccc(Cl)cc3)n(Cc3ccc(Cl)cc3)cc2n(C)c1=O [NCGC00115664, 6-(4-chlorobenzyl)-5-(4-chlorophenyl)-1,3-dimethyl-1,6-dihydro-2H-pyrrolo[3,4-d]pyrimidine-2,4(3H)-dione]

AC50 (human fumarate hydratase [5]): 5.61 µM | Emax (human fumarate hydratase [5]): 35%
SMILES: CCCCCn1cc2c(c1-c1ccc(Cl)cc1)c(=O)n(C)c(=O)n2C [NCGC00115666, 5-(4-chlorophenyl)-1,3-dimethyl-6-pentyl-1,6-dihydro-2H-pyrrolo[3,4-d]pyrimidine-2,4(3H)-dione]

AC50 (human fumarate hydratase [5]): 15.8 µM | Emax (human fumarate hydratase [5]): 45.5%
SMILES: Cn1c(=O)c2c(-c3ccccc3Cl)n(Cc3ccc(Cl)cc3)cc2n(C)c1=O [NCGC00115668, 6-(4-chlorobenzyl)-5-(2-chlorophenyl)-1,3-dimethyl-1,6-dihydro-2H-pyrrolo[3,4-d]pyrimidine-2,4(3H)-dione]

solubility [2]: < 1 µg/mL | PAMPA permeability pH 5 [3]: 945.87 1×10–6 cm/s | PAMPA Permeability pH 7.4 [3]: Not conclusive | half-life [4]: 6.39 min | AC50 (human fumarate hydratase [5]): 7.93 µM | Emax (human fumarate hydratase [5]): 60.1%
SMILES: CCCCCn1cc2c(c1-c1ccc(Br)cc1)c(=O)n(C)c(=O)n2C [NCGC00117671, 5-(4-bromophenyl)-1,3-dimethyl-6-pentyl-1,6-dihydro-2H-pyrrolo[3,4-d]pyrimidine-2,4(3H)-dione]

Kd (human fumarate hydratase [1]): 23.3 µM | solubility [2]: < 1 µg/mL | PAMPA permeability pH 5 [3]: 1,194 1×10–6 cm/s | PAMPA Permeability pH 7.4 [3]: 1,507 1×10–6 cm/s | PAMPA permeability at pH 7.4 (in words) [3]: high permeability | half-life [4]: 7.68 min | AC50 (human fumarate hydratase [5]): 9.98 µM | Emax (human fumarate hydratase [5]): 79%
SMILES: CCCCn1cc2c(c1-c1ccc(Br)cc1)c(=O)n(C)c(=O)n2C [NCGC00117675, 5-(4-bromophenyl)-6-butyl-1,3-dimethyl-1,6-dihydro-2H-pyrrolo[3,4-d]pyrimidine-2,4(3H)-dione]

solubility [2]: 14.7 µg/mL (≈ 33.5 µM) | PAMPA permeability pH 5 [3]: 590 1×10–6 cm/s | PAMPA Permeability pH 7.4 [3]: Not conclusive | half-life [4]: 1.23 min | AC50 (human fumarate hydratase [5]): 7.06 µM | Emax (human fumarate hydratase [5]): 63.7%
SMILES: Cn1c(=O)c2c(-c3ccc(Br)cc3)n(CCc3ccccc3)cc2n(C)c1=O [NCGC00117693, 5-(4-bromophenyl)-1,3-dimethyl-6-phenethyl-1,6-dihydro-2H-pyrrolo[3,4-d]pyrimidine-2,4(3H)-dione]

AC50 (human fumarate hydratase [5]): 31.5 µM | Emax (human fumarate hydratase [5]): 79.5%
SMILES: COc1ccc(CCn2cc3c(c2-c2ccc(Br)cc2)c(=O)n(C)c(=O)n3C)cc1OC [NCGC00117695, 5-(4-bromophenyl)-6-(3,4-dimethoxyphenethyl)-1,3-dimethyl-1,6-dihydro-2H-pyrrolo[3,4-d]pyrimidine-2,4(3H)-dione]

AC50 (human fumarate hydratase [5]): 31.5 µM | Emax (human fumarate hydratase [5]): 49.7%
SMILES: CCCCCn1cc2c(c1-c1ccccc1Br)c(=O)n(C)c(=O)n2C [NCGC00117699, 5-(2-bromophenyl)-1,3-dimethyl-6-pentyl-1,6-dihydro-2H-pyrrolo[3,4-d]pyrimidine-2,4(3H)-dione]

AC50 (human fumarate hydratase [5]): 28.1 µM | Emax (human fumarate hydratase [5]): 78.1%
SMILES: Cn1c(=O)c2c(-c3ccccc3Br)n(Cc3ccccc3)cc2n(C)c1=O [NCGC00117701, 6-benzyl-5-(2-bromophenyl)-1,3-dimethyl-1,6-dihydro-2H-pyrrolo[3,4-d]pyrimidine-2,4(3H)-dione]

AC50 (human fumarate hydratase [5]): 25.1 µM | Emax (human fumarate hydratase [5]): 70%
SMILES: Cn1c(=O)c2c(-c3ccccc3Br)n(CCc3ccccc3)cc2n(C)c1=O [NCGC00117727, 5-(2-bromophenyl)-1,3-dimethyl-6-phenethyl-1,6-dihydro-2H-pyrrolo[3,4-d]pyrimidine-2,4(3H)-dione]

activity in FH assay (in words) (human fumarate hydratase [5]): inactive
SMILES: Cn1c(=O)c2c(-c3ccccc3)n(CCCO)cc2n(C)c1=O [NCGC00141286]

SMILES: O=C([O-])C(O)C(O)C(=O)[O-].[K+].[Na+] (centres unmarked) [Potassium sodium tartrate, reference compound]
activity in FH assay (in words) (human fumarate hydratase [5]): increased activity

SMILES: Cn1nc(-c2ccc(C(F)(F)F)cc2)nc2c(=O)n(C)c(=O)nc1-2 [Walrycin B]
redox activity in amplex red assay (in words) (Amplex red REDOX assay): weak | redox activity in amplex red assay (in words) (Amplex red REDOX assay; listed as walrycin B): weak REDOX activity

Km (human fumarate hydratase [5]; read-out: Km value for FH enzyme, 10 nM FH, 15 min, room temperature): 41 ± 1.1 µM
SMILES: O=C(O)/C=C/C(=O)O [fumarate, reference compound]

Km [6]: 225 ± 30 µM
SMILES: O=C(O)CC(O)C(=O)O (centres unmarked) [malate]

SMILES: O=C(O)C(O)C(O)C(=O)O (centres unmarked) [tartrate]
signal in MDH assay in the absence of malate (in words) (malate dehydrogenase): can drive both enzymes | signal in FH assay in the absence of fumarate (in words) (human fumarate hydratase [7]): can drive both enzymes
